Test results as given in ChEMBL document CHEMBL1926580, “Identification and development of 2,5-disubstituted oxadiazole as potential candidate for treatment of XDR and MDR tuberculosis” (2012).
≈ marks a conversion by molar mass, not a printed value.

What was measured:
BHK-21 = test: Cytotoxicity against hamster BHK21 cells after 5 days; type: functional; conditions: Mesocricetus auratus, BHK-21, 120 h
In short: (§1)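 HepG2 and BHK21 cells were seeded, incubated 24 h at 37 °C, then exposed to twofold serial dilutions of compound. The value is CC50 (50% cytotoxic concentration), from at least two independent assays.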

HepG2 = test: Cytotoxicity against human HepG2 cells after 5 days; type: functional; conditions: HepG2, 120 h; in short: as §1
[1] = system: Mycobacterium tuberculosis; test: Antitubercular activity against Mycobacterium tuberculosis H37Rv ATCC 27294 assessed as intracellular ATP level after 5 days by luminescence assay; type: functional
In short: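 Growth inhibition of M. tuberculosis H37Rv reported as MIC50. Compounds were dissolved in 90% DMSO (stock), twofold serially diluted in duplicate to 10 concentrations, and spotted into 384-well plates. Assays were run at least twice.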

[2] = system: Mycobacterium tuberculosis; test: Antimycobacterial activity against Mycobacterium tuberculosis TN3183 assessed as intracellular ATP level after 5 days by luminescence assay; type: functional; conditions: TN3183, 120 h
[3] = system: Mycobacterium tuberculosis; test: Antimycobacterial activity against Mycobacterium tuberculosis TN3979 assessed as intracellular ATP level after 5 days by luminescence assay; type: functional; conditions: TN3979, 120 h
[4] = system: Mycobacterium tuberculosis; test: Antimycobacterial activity against Mycobacterium tuberculosis TN1008 assessed as intracellular ATP level after 5 days by luminescence assay; type: functional; conditions: TN1008, 120 h
[5] = system: Mycobacterium tuberculosis; test: Antimycobacterial activity against clinical isolate Mycobacterium tuberculosis TN994 assessed as intracellular ATP level after 5 days by luminescence assay; type: functional; conditions: TN994, 120 h
[6] = system: Mycobacterium tuberculosis; test: Antimycobacterial activity against Mycobacterium tuberculosis TN1051 assessed as intracellular ATP level after 5 days by luminescence assay; type: functional; conditions: TN1051, 120 h
[7] = system: Mycobacterium tuberculosis; test: Antimycobacterial activity against Mycobacterium tuberculosis BE11677 assessed as intracellular ATP level after 5 days by luminescence assay; type: functional; conditions: BE11677, 120 h
[8] = system: Mycobacterium tuberculosis; test: Antimycobacterial activity against Mycobacterium tuberculosis E8133 assessed as intracellular ATP level after 5 days by luminescence assay; conditions: E8133, 120 h
[9] = system: Mycobacterium tuberculosis; test: Antimycobacterial activity against Mycobacterium tuberculosis W4 assessed as intracellular ATP level after 5 days by luminescence assay; type: functional; conditions: W4, 120 h
[10] = system: Mycobacterium tuberculosis; test: Antimycobacterial activity against Mycobacterium tuberculosis TN1082 assessed as intracellular ATP level after 5 days by luminescence assay; type: functional; conditions: TN1082, 120 h
[11] = system: Mycobacterium tuberculosis; test: Antimycobacterial activity against Mycobacterium tuberculosis TN1037 assessed as intracellular ATP level after 5 days by luminescence assay; type: functional; conditions: TN1037, 120 h
[12] = system: Mycobacterium tuberculosis; test: Antimycobacterial activity against Mycobacterium tuberculosis TN913 assessed as intracellular ATP level after 5 days by luminescence assay; type: functional; conditions: TN913, 120 h
[13] = system: Mycobacterium tuberculosis; test: Antimycobacterial activity against Mycobacterium tuberculosis TN2351 assessed as intracellular ATP level after 5 days by luminescence assay; type: functional; conditions: TN2351, 120 h
[14] = system: Mycobacterium tuberculosis; test: Antimycobacterial activity against clinical isolate of Mycobacterium tuberculosis TN675 assessed as intracellular ATP level after 5 days by luminescence assay; type: functional; conditions: TN675, 120 h
[15] = system: Mycobacterium tuberculosis; test: Antimycobacterial activity against Mycobacterium tuberculosis AH9584 assessed as intracellular ATP level after 5 days by luminescence assay; type: functional; conditions: AH9584, 120 h
[16] = system: Mycobacterium tuberculosis; test: Antimycobacterial activity against Mycobacterium tuberculosis TN1040 assessed as intracellular ATP level after 5 days by luminescence assay; type: functional; conditions: TN1040, 120 h
[17] = system: Mycobacterium tuberculosis; test: Antimycobacterial activity against Mycobacterium tuberculosis TN4259 assessed as intracellular ATP level after 5 days by luminescence assay; type: functional; conditions: TN4259, 120 h
[18] = system: Mycobacterium tuberculosis; test: Antimycobacterial activity against Mycobacterium tuberculosis TN2524 assessed as intracellular ATP level after 5 days by luminescence assay; type: functional; conditions: TN2524, 120 h
[19] = Mycobacterium tuberculosis, H37Rv ATCC 27294, 120 h

Row | SMILES | CC50 (BHK-21) | CC50 (HepG2) | MBC90 [1] | MIC50 [1, 19] | also measured
1 | ClCCCSc1nnc(COc2ccc(Cl)cc2Cl)o1 | > 50 µM | > 50 µM | 2.5 µM (≈ 0.884 µg/mL) | 0.65 µM (≈ 0.23 µg/mL) | –
2 | CCCSc1nnc(COc2ccc(Cl)cc2Cl)o1 | 13.8 µM | 19.3 µM | 2.5 µM (≈ 0.798 µg/mL) | 0.63 µM (≈ 0.201 µg/mL) | –
3 | O=C(CCl)Sc1nnc(COc2ccc(Cl)cc2Cl)o1 | – | – | – | > 20 µM | –
4 | ClCCCSc1nnc(Cc2ccc(Cl)cc2Cl)o1 | > 50 µM | > 50 µM | 5 µM (≈ 1.69 µg/mL) | 1.42 µM (≈ 0.479 µg/mL) | –
5 | CCCSc1nnc(Cc2ccc(Cl)cc2Cl)o1 | > 50 µM | > 50 µM | 5 µM (≈ 1.52 µg/mL) | 1.19 µM (≈ 0.361 µg/mL) | –
6 | O=C(CCl)Sc1nnc(Cc2ccc(Cl)cc2Cl)o1 | – | – | – | 9.67 µM (≈ 3.26 µg/mL) | –
7 | O=[N+]([O-])c1cccc(OCc2nnc(SCCCCl)o2)c1 | > 50 µM | > 50 µM | – | 11.7 µM (≈ 3.86 µg/mL) | –
8 | CCCSc1nnc(COc2cccc([N+](=O)[O-])c2)o1 | > 50 µM | > 50 µM | – | 8.52 µM (≈ 2.52 µg/mL) | –
9 | O=C(CCl)Sc1nnc(COc2cccc([N+](=O)[O-])c2)o1 | – | – | – | > 20 µM | –
10 | O=[N+]([O-])c1cccc(Cc2nnc(SCCCCl)o2)c1 | > 50 µM | > 50 µM | – | 7.48 µM (≈ 2.35 µg/mL) | –
11 | CCCSc1nnc(Cc2cccc([N+](=O)[O-])c2)o1 | > 50 µM | > 50 µM | – | 6.81 µM (≈ 1.9 µg/mL) | –
12 | O=C(CCl)Sc1nnc(Cc2cccc([N+](=O)[O-])c2)o1 | – | – | – | > 20 µM | –
13 | NNC(=O)c1ccncc1 [ISONIAZID] | – | – | – | 0.03 µM (≈ 0.00411 µg/mL) | MIC [2]: 0.03 µg/mL (≈ 0.219 µM); MIC [3]: 0.06 µg/mL (≈ 0.438 µM); MIC [4]: 0.06 µg/mL (≈ 0.438 µM); MIC [5]: 0.03 µg/mL (≈ 0.219 µM); MIC [6]: 0.03 µg/mL (≈ 0.219 µM); MIC [7]: 0.2 µg/mL (≈ 1.46 µM); MIC [8]: 0.08 µg/mL (≈ 0.583 µM); MIC [9]: 0.03 µg/mL (≈ 0.219 µM); MIC [10]: 0.03 µg/mL (≈ 0.219 µM); MIC [11]: 0.03 µg/mL (≈ 0.219 µM); MIC [12]: 0.03 µg/mL (≈ 0.219 µM); MIC [13]: 0.06 µg/mL (≈ 0.438 µM); MIC [1, 19]: 0.03 µg/mL (≈ 0.219 µM); MIC [14]: 0.03 µg/mL (≈ 0.219 µM); MIC [15]: 0.19 µg/mL (≈ 1.39 µM); MIC [16]: 0.03 µg/mL (≈ 0.219 µM); MIC [17]: 0.03 µg/mL (≈ 0.219 µM); MIC [18]: 0.06 µg/mL (≈ 0.438 µM)
